Assay results from publication PMC7709139 (Molecular imaging, 2015).
Numbered stars: 1 amine (or outer) side, 2 acyl side, 3 side chain; on linkers, the order of the positions; unused ones are H or OH. Bridge positions count the residues as written; N and C are the ends. Side chains are listed from the residue outwards. Ends that are not written are not given here. Peptide text beside a SMILES is read from it. * marks the point of attachment. X1 = CC(=NO)C(C)(C)NCCC(CCNC(C)(C)C(C)=NO)CCN*; Glutaryl = O=C(CCCC(=O)[*:2])[*:1]

Assays:
[1] = test system: tumor responses to Met-targeted therapeutics; details: ref [19],[26],[47],[48], cited from earlier work
[2] = test system: extracellular domain of human Met; details: fluorescence polarization; cited from earlier work
Met (U87-MG cells) = assay: Saturation binding, U87-MG cells; set-up: species or system human
How it was run: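 U87-MG cells were grown in DMEM with 2 mM L-glutamine, 0.1 mM NEAA, 1 mM pyruvate and 10% FBS, then placed in tubes (0.2–1.0 × 10⁶ cells) on the assay day. Duplicates were incubated with 0.2–10 nM ⁹⁹ᵐTc-labelled Met peptide for 2 h at 4°C, with nonspecific binding defined by 10^−6.3 M unlabelled peptide. Pellets were washed twice with PBS and counted. MKN-45 cells were plated (0.2 × 10⁶/well) the day before and trypsinised for counting. Kd and Bmax came from one-site nonlinear fits.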

in vivo [3] = assay: in vivo; set-up: species or system athymic female nude mice (human MKN-45 tumor); details: female, athymic nude (Ncr-nu/nu), mouse, iv, total radioactivity
MKN-45 xenografts [4] = assay: in vivo; set-up: species or system athymic female nude mice (human MKN-45 tumor)
in vivo [5] = assay: in vivo; set-up: species or system athymic female nude mice (human SNU-16 tumor); details: female, athymic nude (Ncr-nu/nu), mouse, iv, total radioactivity
SNU-16 xenografts = assay: in vivo; set-up: species or system athymic female nude mice (human SNU-16 tumor)
in vivo [6] = assay: in vivo; set-up: species or system athymic female nude mice (human U87-MG tumor); details: female, athymic nude (Ncr-nu/nu), mouse, iv, total radioactivity
U87-MG xenografts = assay: in vivo; set-up: species or system athymic female nude mice (human U87-MG tumor)
MKN-45 xenografts [7] = format: in vivo, athymic female nude mice (human MKN-45 tumor); details: 60 minutes postinjection
shed Met = assay: Plasma shed Met electrochemiluminescent immunoassay; format: in vivo, human Met in mouse xenograft plasma; details: for slope plasma shed Met/tumor mass: PHA-treated
How it was run: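 Blood was collected into EDTA tubes and centrifuged. Plasma was fast-frozen and stored at −70°C; samples from radiolabel-imaged mice were assayed after the radioactivity had decayed. Soluble Met ectodomain was measured by two-site electrochemiluminescent immunoassay with ruthenium-chelate-tagged detection antibody, against a recombinant Met ectodomain–IgG-Fc standard. Naive cohorts were sampled at 1–4 weeks, imaged cohorts at the end. Values were correlated with tumour mass by Spearman analysis, and slopes were given as ng/mL per g.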

MKN-45 xenografts [8] = test system: MKN-45 xenografts; set-up: species or system athymic female nude mice (human MKN-45 tumor); details: in vivo
MKN-45 xenografts [9] = assay: Longitudinal [^99mTc]-Met peptide SPECT imaging during PHA 665752 treatment; format: in vivo, athymic female nude mice (human MKN-45 tumor); details: for decrease in [^99mTc]-Met peptide tumor uptake (%ID/g) vs vehicle: PHA 665752 15 mg/kg i.p. daily
How it was run: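 Female nude mice carried s.c. MKN-45 xenografts, 30–50 mm³ at baseline. They received the Met TKI at 15 mg/kg i.p. in 5% DMSO:saline, or vehicle, daily for 3–4 weeks. SPECT/CT imaging was done 90 min after injection of ⁹⁹ᵐTc-labelled Met peptide, at baseline and then weekly. Tumour uptake was expressed as %ID/g normalised to a 20 g mouse. n = 9 per group; groups were compared by Welch t-test.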

MKN-45 xenografts [10] = assay: Tumor volume by 3D ultrasonography, [^99mTc]-Met peptide imaged cohort; format: in vivo, athymic female nude mice (human MKN-45 tumor); details: 15 mg/kg i.p. daily
How it was run: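 After each weekly SPECT/CT session in the daily-dosed MKN-45 cohort (Met TKI 15 mg/kg i.p.), 3D ultrasonography was run at 40 MHz with a 0.076 mm step size. Tumour volume was obtained with a parallel ROI algorithm and expressed as % increase from baseline. n = 9 per group; groups were compared by Welch t-test (p < .05).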

MKN-45 xenografts [11] = assay: Tumor weight and histologic grading; format: in vivo, athymic female nude mice (human MKN-45 tumor)
How it was run: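 SPECT-imaged MKN-45 mice, given the Met TKI daily i.p. or vehicle, were euthanised after the last imaging session at 3 weeks. Tumours were weighed (> 0.5 g counted) and formalin-fixed, paraffin-embedded sections were stained with H&E (necrosis, graded up to +4 severe) or ApopTag (apoptosis).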

MKN-45 xenografts [12] = assay: Longitudinal Cy5^⋆⋆-Met peptide fluorescence imaging during PHA 665752 treatment; format: in vivo, athymic female nude mice (human MKN-45 tumor); details: for decrease in Cy5^⋆⋆-Met fluorescent signal intensity in tumors vs vehicle: PHA 665752 5 days on/2 days off, n = 9, p < .05
MKN-45 xenografts [13] = assay: Tumor weight and histologic grading, Cy5^⋆⋆-Met peptide imaged cohort; format: in vivo, athymic female nude mice (human MKN-45 tumor); details: treated
How it was run: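 Fluorescence-imaged MKN-45 mice, given the Met TKI 5 days on/2 days off or vehicle, were euthanised after the last imaging session (18 or 25 days). Tumours were weighed (fraction > 0.5 g), fixed in 10% neutral-buffered formalin and paraffin-embedded. Sections were stained with H&E for necrosis and ApopTag for apoptosis, then graded. n = 9 per group.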

[14] = test system: gastric carcinoma cells (including MKN-45 cells); details: cited from earlier work
[15] = test system: human lung carcinoma cells; details: cited from earlier work
Met tyrosine kinase = details: cited from earlier work
[16] = target: T1, hepatocyte growth factor tyrosine kinase receptor (Met) (human (endogenous in MKN-45 and U87-MG), UniProt P08581 25-1390); assay: in vivo biodistribution with blocking
T1 sequence (P08581 25-1390): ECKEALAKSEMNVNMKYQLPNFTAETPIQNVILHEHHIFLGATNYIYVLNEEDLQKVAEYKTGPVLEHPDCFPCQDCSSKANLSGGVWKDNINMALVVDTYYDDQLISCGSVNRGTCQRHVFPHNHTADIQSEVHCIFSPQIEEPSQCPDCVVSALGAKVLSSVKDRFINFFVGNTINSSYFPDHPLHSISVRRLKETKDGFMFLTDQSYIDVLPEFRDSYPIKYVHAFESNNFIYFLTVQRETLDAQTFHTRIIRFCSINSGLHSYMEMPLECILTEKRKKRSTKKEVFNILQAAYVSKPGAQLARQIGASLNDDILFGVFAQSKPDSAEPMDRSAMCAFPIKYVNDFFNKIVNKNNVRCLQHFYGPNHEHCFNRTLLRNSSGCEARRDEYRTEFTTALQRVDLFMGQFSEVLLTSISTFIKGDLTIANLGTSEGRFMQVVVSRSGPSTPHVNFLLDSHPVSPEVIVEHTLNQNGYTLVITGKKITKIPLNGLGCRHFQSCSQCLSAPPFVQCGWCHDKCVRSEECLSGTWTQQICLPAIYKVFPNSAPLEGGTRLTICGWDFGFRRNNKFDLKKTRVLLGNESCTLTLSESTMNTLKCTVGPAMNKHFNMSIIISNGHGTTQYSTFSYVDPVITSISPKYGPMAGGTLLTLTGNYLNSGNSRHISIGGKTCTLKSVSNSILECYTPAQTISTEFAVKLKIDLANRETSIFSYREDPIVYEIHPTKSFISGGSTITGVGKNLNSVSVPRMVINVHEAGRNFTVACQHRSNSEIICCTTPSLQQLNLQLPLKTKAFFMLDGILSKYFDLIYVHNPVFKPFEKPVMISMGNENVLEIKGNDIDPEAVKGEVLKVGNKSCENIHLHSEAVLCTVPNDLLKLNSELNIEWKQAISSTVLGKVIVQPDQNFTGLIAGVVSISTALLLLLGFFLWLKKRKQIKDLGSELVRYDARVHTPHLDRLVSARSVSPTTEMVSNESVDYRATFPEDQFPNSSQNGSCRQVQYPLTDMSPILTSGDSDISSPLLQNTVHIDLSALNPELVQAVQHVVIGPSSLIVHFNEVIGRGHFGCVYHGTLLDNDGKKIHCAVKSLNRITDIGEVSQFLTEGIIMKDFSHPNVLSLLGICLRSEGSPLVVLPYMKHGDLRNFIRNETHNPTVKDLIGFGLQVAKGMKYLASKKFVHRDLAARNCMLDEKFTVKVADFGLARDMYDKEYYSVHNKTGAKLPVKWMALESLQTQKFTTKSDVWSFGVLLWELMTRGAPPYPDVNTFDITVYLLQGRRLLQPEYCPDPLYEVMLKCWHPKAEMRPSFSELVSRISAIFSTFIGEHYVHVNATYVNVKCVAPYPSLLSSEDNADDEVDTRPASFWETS

[17] = target: T1, hepatocyte growth factor tyrosine …; assay: radioligand binding

OC[C@H]1OC(O)[C@H]([18F])[C@@H](O)[C@@H]1O (some centres unmarked) [[^18F]FDG, [^18F]fluorodeoxyglucose]
PET detection of tumor response to crizotinib ([1]; Met intracellular kinase inhibition): failed to detect tumor responses | PET detection of tumor response to CE-355621 ([1]; mAb targeting the Met extracellular domain): detected early tumor responses

Cys4–16, 6–14; Ac-Ala-Gly-Ser-Cys-Tyr-Cys-Ser-Gly-Pro-Pro-Arg-Phe-Glu-Cys-Trp-Cys-Tyr-Glu-Thr-Glu-Gly-Thr-Gly-Gly-Gly-Lys (bicyclic or more) [unlabeled Met peptide]
IC50 [2]: 90 nM

CC(=O)N[C@@H](C)C(=O)NCC(=O)N[C@@H](CO)C(=O)N[C@H]1CSSC[C@@H](C(=O)N[C@@H](Cc2ccc(O)cc2)C(=O)N[C@@H](CCC(=O)O)C(=O)N[C@H](C(=O)N[C@@H](CCC(=O)O)C(=O)NCC(=O)N[C@H](C(=O)NCC(=O)NCC(=O)NCC(=O)N[C@@H](CCCCNC(=O)CCCC(=O)NCCC(CCNC(C)(C)C(C)=NO)CCNC(C)(C)C(C)=NO)C(N)=O)[C@@H](C)O)[C@@H](C)O)NC(=O)[C@H](Cc2c[nH]c3ccccc23)NC(=O)[C@@H]2CSSC[C@H](NC(=O)[C@H](Cc3ccc(O)cc3)NC1=O)C(=O)N[C@@H](CO)C(=O)NCC(=O)N1CCC[C@H]1C(=O)N1CCC[C@H]1C(=O)N[C@@H](CCCNC(=N)N)C(=O)N[C@@H](Cc1ccccc1)C(=O)N[C@@H](CCC(=O)O)C(=O)N2 (some centres unmarked) [[^99mTc]-Met peptide, metal not drawn] (Ac-AGSCYCSGPPRFECWCYETEGTGGGK([Glutaryl-X1])-NH2; disulfide 4-16, 6-14; C-terminus assumed)
specific binding (Met (U87-MG cells); U87-MG cells (low Met), 2 hours at 4°C): < 40% | Bmax U87-MG lower than MKN-45 (Met (U87-MG cells); U87-MG vs MKN-45 cells): ~ 90 fold | tissue to tissue ratio at 0.5 h (in vivo [3]): 9.8 ± 2.1 | tissue to tissue ratio at 1 h (in vivo [3]): 30.1 ± 3.3 | tissue to tissue ratio at 2 h (in vivo [3]): 49.6 ± 11.3 | tissue to tissue ratio at 3 h (in vivo [3]): 55.2 ± 13.4 | clearance (MKN-45 xenografts [4]): > 70% | kidney to muscle ratio exceeding tumor to muscle ratio (MKN-45 xenografts [4]): 1.6-3 fold | primary route of excretion (MKN-45 xenografts [4]): renal clearance as the primary route of excretion | tissue uptake at 0.5 h (in vivo [5]): 4.59 ± 0.5 %ID/g | tissue uptake at 1 h (in vivo [5]): 2.61 ± 0.82 %ID/g | tissue uptake at 2 h (in vivo [5]): 1.3 ± 0.34 %ID/g | tumor to muscle ratio reduced vs MKN-45 (SNU-16 xenografts): 2-4 fold | uptake in nontarget tissues (SNU-16 xenografts): comparable to the MKN-45 xenografts | tissue uptake at 1 h (in vivo [6]): 1.19 ± 0.11 %ID/g | tissue uptake at 2 h (in vivo [6]): 0.71 ± 0.15 %ID/g | tissue uptake at 3 h (in vivo [6]): 0.58 ± 0.09 %ID/g | tumor to muscle ratio reduced vs MKN-45 (U87-MG xenografts): 10-16 fold | visualization of MKN-45 tumors (MKN-45 xenografts [7]): clearly visualized at 60 minutes | effect on shed Met plasma concentrations (shed Met; imaged vs nonimaged xenografts): does not appear to alter shed Met plasma concentrations | reduction in slope (%ID/g), larger vs smaller tumors (MKN-45 xenografts [8]): 2-3 fold | slope (%ID/g) of total uptake per tumor vs tumor weight (MKN-45 xenografts [8]): 4.2 %ID/g | IC50 [2]: ~200 nM

Cc1[nH]c(/C=C2\C(=O)Nc3ccc(S(=O)(=O)Cc4c(Cl)cccc4Cl)cc32)c(C)c1C(=O)N1CCC[C@@H]1CN1CCCC1 [PHA 665752, (2R)-1-[[5-[(Z)-[5-[[(2,6-dichlorophenyl)methyl]sulfonyl]-1,2-dihydro-2-oxo-3H-indol-3-ylidene]methyl]-2,4-dimethyl-1H-pyrrol-3-yl]–carbonyl]-2-(1-pyrrolidinylmethyl) pyrrolidine]
tumor uptake of [^99mTc]-Met peptide after PHA 665752 (MKN-45 xenografts [9]; MKN-45 xenografts): significantly decreased as early as 1 week | decrease in [^99mTc]-Met peptide tumor uptake (%ID/g) vs vehicle (MKN-45 xenografts [9]; day 8, n = 9, p = .005): 43% | decrease in [^99mTc]-Met peptide tumor uptake (%ID/g) vs vehicle (MKN-45 xenografts [9]; day 21, n = 9, not significant): 25% | decrease in tumor volume vs vehicle (MKN-45 xenografts [10]; day 8, n = 9, not significant): 25% | decrease in tumor volume vs vehicle (MKN-45 xenografts [10]; day 21, n = 9, p = .016): 55% | tumors with moderately severe apoptosis (MKN-45 xenografts [11]; ApopTag, after 3 weeks PHA 665752): 22% | fraction of severely necrotic tumors (MKN-45 xenografts [11]; H&E, after 3 weeks PHA 665752 (vehicle also 78%)): 78% | fraction of tumors > 0.5 g (MKN-45 xenografts [11]; after 3 weeks PHA 665752): 44% | increase in plasma shed Met (ng/mL per g tumor) vs vehicle (shed Met; 1, 2, and 3 to 4 weeks after treatment): ~ 2 fold | slope plasma shed Met/tumor mass (shed Met; imaged xenografts, n = 7 (vehicle 43.7)): 77.7 (ng/mL)/(g) | slope plasma shed Met/tumor mass (shed Met; nonimaged xenografts (vehicle 43.8)): 77.5 (ng/mL)/(g) | fluorescent signal intensity and tumor volume vs vehicle (MKN-45 xenografts [12]; 25 days, n = 6 treated, 5 vehicle): these decreases were not significant | decrease in Cy5^⋆⋆-Met fluorescent signal intensity in tumors vs vehicle (MKN-45 xenografts [12]; 11 days): 54% | decrease in Cy5^⋆⋆-Met fluorescent signal intensity in tumors vs vehicle (MKN-45 xenografts [12]; 18 days): 55% | tumors with minimal (1+) apoptosis (MKN-45 xenografts [13]; 18 or 25 days (vehicle 78%)): 33% | tumors > 0.5 g (MKN-45 xenografts [13]; 18 or 25 days (vehicle 89%)): 78% | drug resistance on prolonged exposure [14]: acquired drug resistance associated with increased levels of Met | extracellular Met expression [14]: extracellular Met expression appeared unchanged | inhibition of Met phosphorylation [14]: pronounced inhibition of Met phosphorylation | total surface Met expression [15]: total surface Met expression increased | tumorigenicity, apoptosis and necrosis (Met tyrosine kinase): reduction of tumorigenicity accompanied with increases in apoptosis and necrosis

Cc1cn([C@H]2C[C@H]([18F])[C@@H](CO)O2)c(=O)[nH]c1=O [[^18F]FLT, [^18F]fluorothymidine]
PET detection of tumor response to crizotinib and BAY 853474 [1]: detected a robust tumor response

Ac-AGSCYCSGPPRFECWCYETEGTGGGK (disulfide 6-14, 4-16; also: trifluoroacetate salt) [unlabeled Met peptide (AH-111972 trifluoracetate salt [DX-1662])]
percent decrease of tumor to muscle ratio of [^99mTc]-Met peptide [16]: 53%

Ac-AGSCYCSGPPRFECWCYETEGTGGGK(cPn216) (disulfide 6-14, 4-16; also: 99mTc chelated by cPn216) [[^99mTc]-Met peptide (AH-113018)]
Kd [17]: 3.31 nM
